The values below come from ChEMBL document CHEMBL1641579, “Synthesis and biological evaluation of 7-substituted-1-(3-bromophenylamino)isoquinoline-4-carbonitriles as inhibitors of myosin light chain kinase and epidermal growth factor receptor” (Bioorg Med Chem, 2011).

The target in assay [1] is Serine/threonine-protein kinase Nek6 (Homo sapiens) (UniProt Q9HC98). Kind of assay: Inhibition of NEK6 assessed as residual activity at 10 uM. The method, boiled down:
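Panel screen by radioactive kinase assay at a single inhibitor concentration. Score is the percent activity remaining relative to DMSO controls (100%).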

Assay [2] has as its target Myosin light chain kinase, smooth muscle (Homo sapiens, UniProt Q15746). In words: Competitive inhibition of MLCK by Lineweaver-Burk plot analysis. In a few lines:
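Double-reciprocal (1/V vs 1/[ATP]) kinetics using the HTRF phosphorylation read-out with Ca2+/calmodulin. Conditions: 375 nM STK1 peptide substrate, ATP at 80, 110 and 140 µM, inhibitor at 0, 1, 5 and 10 µM. Reaction velocities plotted to determine the mode of inhibition.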

The target of assay [3] is Ephrin type-A receptor 2 (Homo sapiens) (UniProt P29317). Kind of assay: Inhibition of EPHA2 assessed as residual activity at 10 uM. The method, boiled down: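 Kinase panel screen run as a radioactive activity assay at single compound concentration. Score reported as percent activity remaining relative to DMSO controls (100%).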
Assay [4] deals with Epidermal growth factor receptor (Homo sapiens, UniProt P00533). Kind of assay: Inhibition of EGFR by HTRF assay.
A short description of assay [5]: Growth inhibition of human NCI-H1915 cells assessed as ATP level after 96 hrs by CellTiter-Glo assay. In kind it is functional. The note with it: NCI-H1915, 96 h. The method, boiled down:
(§1)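 Human NSCLC cells, maintained as described previously and authenticated by mutational analysis and SNP arrays, were plated and incubated 24 h. Compounds were dissolved in DMSO and added as 10 threefold serial dilutions. Viability was read after 96 h as cellular ATP content by luminescence, and half-maximal inhibitory concentrations were fitted to give GI50.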

The next assay has as its system NCI-H28. Kind of assay: Growth inhibition of human NCI-H28 cells assessed as ATP level after 96 hrs by CellTiter-Glo assay. The note with it: NCI-H28, 96 h. The assay is classed as functional. Background: In ATP-based viability assays light output follows the ATP content of the culture.
The nature of assay [6]: Growth inhibition of human NCI-H2172 cells assessed as ATP level after 96 hrs by CellTiter-Glo assay. In kind it is functional. The note with it: NCI-H2172, 96 h.
Assay [7] is described as follows: Growth inhibition of human HCC461 cells assessed as ATP level after 96 hrs by CellTiter-Glo assay. In kind it is functional. The settings on record: HCC461, 96 h. The method, boiled down:
(§2)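 NSCLC lines maintained as in earlier work and authenticated by mutational analysis and SNP arrays. Cells were plated in 384-well format and allowed 24 h before compound addition as 10 threefold serial dilutions (DMSO stocks). After 96 h, viability was read as cellular ATP by CellTiter-Glo. GI50 was fitted with an R package.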

The nature of assay [8]: Growth inhibition of human NCI-H1781 cells assessed as ATP level after 96 hrs by CellTiter-Glo assay. In kind it is functional. The note with it: NCI-H1781, 96 h. The method, boiled down:
as §2

The test system of another assay is NCI-H661. Kind of assay: Growth inhibition of human NCI-H661 cells assessed as ATP level after 96 hrs by CellTiter-Glo assay. In kind it is functional. The settings on record: NCI-H661, 96 h.
A further assay has as its system SK-LU-1. Kind of assay: Growth inhibition of human SKLU1 cells assessed as ATP level after 96 hrs by CellTiter-Glo assay. In kind it is functional. The note with it: SK-LU-1, 96 h.
The nature of assay [9]: Growth inhibition of human NCI-H2077 cells assessed as ATP level after 96 hrs by CellTiter-Glo assay. The assay is classed as functional. The settings on record: NCI-H2077, 96 h.
The nature of assay [10]: Growth inhibition of human HCC2279 cells assessed as ATP level after 96 hrs by CellTiter-Glo assay. The assay is classed as functional. The method, boiled down:
as §2

A short description of assay [11]: Growth inhibition of human NCI-H3122 cells assessed as ATP level after 96 hrs by CellTiter-Glo assay. The assay is classed as functional. The note with it: NCI-H3122, 96 h.
A further assay relates to Calu-6. In words: Growth inhibition of human Calu6 cells assessed as ATP level after 96 hrs by CellTiter-Glo assay. The note with it: Calu-6, 96 h. The assay is classed as functional. In a few lines:
as §2

For a further assay, the system named is NCI-H358. In words: Growth inhibition of human NCI-H358 cells assessed as ATP level after 96 hrs by CellTiter-Glo assay. The assay is classed as functional. The note with it: NCI-H358, 96 h.
For the next assay, the system named is DV-90. In words: Growth inhibition of human DV90 cells assessed as ATP level after 96 hrs by CellTiter-Glo assay. The note with it: DV-90, 96 h. The assay is classed as functional. In a few lines:
as §2

Assay [12] in a line: Growth inhibition of human HCC1359 cells assessed as ATP level after 96 hrs by CellTiter-Glo assay. In kind it is functional. The method, boiled down: as §2
Another assay concerns NCI-H2228. Kind of assay: Growth inhibition of human NCI-H2228 cells assessed as ATP level after 96 hrs by CellTiter-Glo assay. In kind it is functional. The settings on record: NCI-H2228, 96 h.
Assay [13] can be described thus: Growth inhibition of human HCC1171 cells assessed as ATP level after 96 hrs by CellTiter-Glo assay. In kind it is functional. The note with it: HCC1171, 96 h. The method, boiled down: as §2
For another assay, the system named is NCI-H1355. Kind of assay: Growth inhibition of human NCI-H1355 cells assessed as ATP level after 96 hrs by CellTiter-Glo assay. In kind it is functional. The note with it: NCI-H1355, 96 h. In a few lines:
as §2

Assay [14] can be described thus: Growth inhibition of human H441 cells assessed as ATP level after 96 hrs by CellTiter-Glo assay. In kind it is functional. The settings on record: NCI-H441, 96 h. The method, boiled down:
as §2

Assay [15] can be described thus: Growth inhibition of human NCI-H1944 cells assessed as ATP level after 96 hrs by CellTiter-Glo assay. In kind it is functional. The note with it: NCI-H1944, 96 h. In a few lines:
as §1

The next assay has as its system NCI-H1792. In words: Growth inhibition of human NCI-H1792 cells assessed as ATP level after 96 hrs by CellTiter-Glo assay. In kind it is functional. The settings on record: NCI-H1792, 96 h. In a few lines:
(§3)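 NSCLC lines maintained as previously described, authenticated by mutational analysis and SNP arrays. Cells seeded and incubated 24 h, then given compound (DMSO stocks) as 10 threefold serial dilutions. Viability read after 96 h as cellular ATP content (CellTiter-Glo). GI50 derived by curve fitting of half-maximal inhibition.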

Assay [16] in a line: Growth inhibition of human HCC15 cells assessed as ATP level after 96 hrs by CellTiter-Glo assay. The assay is classed as functional. The note with it: HCC15, 96 h. In a few lines: as §2
A short description of assay [17]: Growth inhibition of human HCC44 cells assessed as ATP level after 96 hrs by CellTiter-Glo assay. The note with it: HCC44, 96 h. In kind it is functional. In a few lines: as §2
In a further assay the test system is NCI-H522. In words: Growth inhibition of human NCI-H522 cells assessed as ATP level after 96 hrs by CellTiter-Glo assay. In kind it is functional. The settings on record: NCI-H522, 96 h.
A further assay relates to NCI-H1838. Kind of assay: Growth inhibition of human NCI-H1838 cells assessed as ATP level after 96 hrs by CellTiter-Glo assay. In kind it is functional. The note with it: NCI-H1838, 96 h. In a few lines:
as §3

The nature of assay [18]: Growth inhibition of human HCC193 cells assessed as ATP level after 96 hrs by CellTiter-Glo assay. The assay is classed as functional. The settings on record: HCC193, 96 h. In a few lines: as §2
The test system of a further assay is NCI-H596. Kind of assay: Growth inhibition of human NCI-H596 cells assessed as ATP level after 96 hrs by CellTiter-Glo assay. The assay is classed as functional. The note with it: NCI-H596, 96 h.
The nature of assay [19]: Growth inhibition of human NCI-H322 cells assessed as ATP level after 96 hrs by CellTiter-Glo assay. In kind it is functional. The note with it: NCI-H322, 96 h.
In a further assay the test system is NCI-H520. In words: Growth inhibition of human NCI-H520 cells assessed as ATP level after 96 hrs by CellTiter-Glo assay. The settings on record: NCI-H520, 96 h. The assay is classed as functional.
Assay [20] is described as follows: Growth inhibition of human HCC78 cells assessed as ATP level after 96 hrs by CellTiter-Glo assay. The settings on record: HCC78, 96 h. The assay is classed as functional. The method, boiled down:
as §2

Calls of active or inactive are those of the source. No cut-off for these calls is given here.

Serine/threonine-protein kinase Nek6 (Homo sapiens), sequence (Q9HC98 whole entry): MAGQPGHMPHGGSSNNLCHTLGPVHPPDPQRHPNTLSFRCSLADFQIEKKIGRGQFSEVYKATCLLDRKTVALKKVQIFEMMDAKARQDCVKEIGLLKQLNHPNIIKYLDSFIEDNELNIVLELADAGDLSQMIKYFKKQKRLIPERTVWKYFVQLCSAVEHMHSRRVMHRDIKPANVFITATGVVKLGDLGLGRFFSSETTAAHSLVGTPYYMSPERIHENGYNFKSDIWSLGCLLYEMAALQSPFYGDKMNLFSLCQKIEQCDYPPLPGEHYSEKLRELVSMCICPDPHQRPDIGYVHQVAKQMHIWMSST
Ephrin type-A receptor 2 (Homo sapiens), sequence (P29317 whole entry): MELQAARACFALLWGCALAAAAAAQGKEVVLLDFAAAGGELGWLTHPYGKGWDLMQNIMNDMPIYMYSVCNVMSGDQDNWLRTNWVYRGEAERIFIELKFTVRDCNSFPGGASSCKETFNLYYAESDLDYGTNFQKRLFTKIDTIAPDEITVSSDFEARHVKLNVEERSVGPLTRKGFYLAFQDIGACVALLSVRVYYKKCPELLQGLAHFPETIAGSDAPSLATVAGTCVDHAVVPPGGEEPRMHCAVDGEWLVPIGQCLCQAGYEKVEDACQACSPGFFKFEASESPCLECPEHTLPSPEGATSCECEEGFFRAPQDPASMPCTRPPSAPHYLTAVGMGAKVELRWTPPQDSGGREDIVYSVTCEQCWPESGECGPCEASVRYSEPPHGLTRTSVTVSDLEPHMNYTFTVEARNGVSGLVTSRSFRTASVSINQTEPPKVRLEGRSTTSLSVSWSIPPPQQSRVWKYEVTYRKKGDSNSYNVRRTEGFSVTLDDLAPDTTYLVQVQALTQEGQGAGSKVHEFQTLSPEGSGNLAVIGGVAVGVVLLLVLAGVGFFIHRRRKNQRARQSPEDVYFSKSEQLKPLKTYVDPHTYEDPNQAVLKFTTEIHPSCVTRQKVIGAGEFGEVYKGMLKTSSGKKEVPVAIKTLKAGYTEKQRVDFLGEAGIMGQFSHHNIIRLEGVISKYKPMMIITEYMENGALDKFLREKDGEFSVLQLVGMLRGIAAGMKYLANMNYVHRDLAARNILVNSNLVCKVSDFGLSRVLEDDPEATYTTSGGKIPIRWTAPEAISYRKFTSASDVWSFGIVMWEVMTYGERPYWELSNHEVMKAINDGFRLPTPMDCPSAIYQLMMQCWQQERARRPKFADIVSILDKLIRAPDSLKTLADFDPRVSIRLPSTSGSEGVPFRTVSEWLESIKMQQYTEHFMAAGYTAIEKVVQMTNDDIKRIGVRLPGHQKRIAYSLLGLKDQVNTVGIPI
Epidermal growth factor receptor, sequence (P00533 whole entry): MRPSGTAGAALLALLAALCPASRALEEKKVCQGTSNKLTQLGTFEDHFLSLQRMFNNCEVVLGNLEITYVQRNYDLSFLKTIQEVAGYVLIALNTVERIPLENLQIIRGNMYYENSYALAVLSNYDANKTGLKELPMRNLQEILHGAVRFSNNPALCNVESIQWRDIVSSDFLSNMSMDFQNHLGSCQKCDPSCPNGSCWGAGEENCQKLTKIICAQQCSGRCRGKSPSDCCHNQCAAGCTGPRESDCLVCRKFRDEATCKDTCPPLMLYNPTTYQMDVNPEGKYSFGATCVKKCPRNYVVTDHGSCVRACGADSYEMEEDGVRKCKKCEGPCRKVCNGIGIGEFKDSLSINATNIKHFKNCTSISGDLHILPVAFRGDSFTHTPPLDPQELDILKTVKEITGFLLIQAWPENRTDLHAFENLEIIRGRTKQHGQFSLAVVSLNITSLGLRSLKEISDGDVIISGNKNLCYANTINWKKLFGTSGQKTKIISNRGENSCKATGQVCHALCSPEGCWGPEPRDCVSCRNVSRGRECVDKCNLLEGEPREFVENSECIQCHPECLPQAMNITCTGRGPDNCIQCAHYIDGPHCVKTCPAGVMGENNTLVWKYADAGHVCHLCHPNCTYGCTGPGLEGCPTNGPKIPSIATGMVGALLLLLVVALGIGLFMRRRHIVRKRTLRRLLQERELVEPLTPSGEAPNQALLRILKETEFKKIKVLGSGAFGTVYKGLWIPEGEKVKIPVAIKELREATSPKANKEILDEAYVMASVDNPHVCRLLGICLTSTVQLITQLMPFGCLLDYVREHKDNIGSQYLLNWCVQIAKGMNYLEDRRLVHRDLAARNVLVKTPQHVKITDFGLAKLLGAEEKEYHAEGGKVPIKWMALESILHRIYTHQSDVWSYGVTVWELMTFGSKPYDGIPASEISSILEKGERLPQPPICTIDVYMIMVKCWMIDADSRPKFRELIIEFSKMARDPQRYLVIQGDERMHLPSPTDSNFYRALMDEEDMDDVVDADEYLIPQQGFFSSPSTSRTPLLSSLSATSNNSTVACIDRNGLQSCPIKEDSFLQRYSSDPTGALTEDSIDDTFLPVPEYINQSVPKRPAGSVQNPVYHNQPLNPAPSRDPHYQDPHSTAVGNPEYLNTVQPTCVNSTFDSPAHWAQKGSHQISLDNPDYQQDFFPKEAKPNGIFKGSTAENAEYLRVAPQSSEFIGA
Myosin light chain kinase, smooth muscle, sequence (Q15746 whole entry): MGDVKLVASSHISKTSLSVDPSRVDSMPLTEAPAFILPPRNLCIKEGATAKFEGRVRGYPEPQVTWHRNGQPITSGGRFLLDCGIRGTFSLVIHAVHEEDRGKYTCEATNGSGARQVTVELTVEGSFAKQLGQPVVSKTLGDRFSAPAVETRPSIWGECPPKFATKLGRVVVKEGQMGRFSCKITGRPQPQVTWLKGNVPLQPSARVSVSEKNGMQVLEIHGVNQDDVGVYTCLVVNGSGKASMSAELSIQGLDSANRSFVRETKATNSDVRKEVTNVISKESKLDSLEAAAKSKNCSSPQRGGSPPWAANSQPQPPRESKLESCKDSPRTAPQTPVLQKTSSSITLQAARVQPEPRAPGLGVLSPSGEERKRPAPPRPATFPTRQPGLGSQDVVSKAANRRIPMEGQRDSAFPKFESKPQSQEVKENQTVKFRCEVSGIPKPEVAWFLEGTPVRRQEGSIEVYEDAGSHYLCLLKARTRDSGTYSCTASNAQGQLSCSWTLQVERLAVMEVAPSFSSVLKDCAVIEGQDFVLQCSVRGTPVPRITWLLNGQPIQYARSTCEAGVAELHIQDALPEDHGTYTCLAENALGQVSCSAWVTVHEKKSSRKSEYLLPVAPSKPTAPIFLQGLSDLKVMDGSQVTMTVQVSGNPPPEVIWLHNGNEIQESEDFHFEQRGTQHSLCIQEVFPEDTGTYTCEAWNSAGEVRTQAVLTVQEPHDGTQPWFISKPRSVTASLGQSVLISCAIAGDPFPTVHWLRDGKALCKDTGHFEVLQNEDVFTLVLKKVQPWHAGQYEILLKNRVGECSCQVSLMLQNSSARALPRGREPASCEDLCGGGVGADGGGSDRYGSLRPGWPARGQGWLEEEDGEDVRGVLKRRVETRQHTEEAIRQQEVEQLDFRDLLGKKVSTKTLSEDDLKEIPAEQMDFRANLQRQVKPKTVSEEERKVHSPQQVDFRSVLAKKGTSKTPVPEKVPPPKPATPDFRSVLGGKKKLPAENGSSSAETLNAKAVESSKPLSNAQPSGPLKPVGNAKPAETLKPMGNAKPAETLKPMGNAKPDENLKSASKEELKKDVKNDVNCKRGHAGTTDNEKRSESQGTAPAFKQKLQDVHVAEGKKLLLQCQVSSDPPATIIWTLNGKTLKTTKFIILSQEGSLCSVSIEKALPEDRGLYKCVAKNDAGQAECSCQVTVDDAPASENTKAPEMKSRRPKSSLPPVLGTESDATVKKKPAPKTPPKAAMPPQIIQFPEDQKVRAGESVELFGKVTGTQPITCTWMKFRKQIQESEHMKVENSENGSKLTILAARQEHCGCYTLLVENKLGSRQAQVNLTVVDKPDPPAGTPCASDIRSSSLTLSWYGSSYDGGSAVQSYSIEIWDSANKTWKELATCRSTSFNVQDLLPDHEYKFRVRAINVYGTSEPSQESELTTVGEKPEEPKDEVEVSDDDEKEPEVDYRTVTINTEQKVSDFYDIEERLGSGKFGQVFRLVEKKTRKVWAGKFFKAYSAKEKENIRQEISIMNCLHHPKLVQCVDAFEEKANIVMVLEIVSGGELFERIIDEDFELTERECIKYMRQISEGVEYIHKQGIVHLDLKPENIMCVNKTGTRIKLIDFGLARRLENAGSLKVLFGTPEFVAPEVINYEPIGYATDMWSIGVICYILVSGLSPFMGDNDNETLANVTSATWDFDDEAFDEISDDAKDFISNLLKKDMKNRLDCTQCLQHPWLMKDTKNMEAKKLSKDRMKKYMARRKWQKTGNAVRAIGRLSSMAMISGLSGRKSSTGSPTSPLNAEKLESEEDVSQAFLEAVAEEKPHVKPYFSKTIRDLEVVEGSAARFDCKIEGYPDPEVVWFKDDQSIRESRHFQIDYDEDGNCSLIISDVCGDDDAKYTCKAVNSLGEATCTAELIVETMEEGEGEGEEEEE

With `CN1CCN(CCC(=O)Nc2ccc3c(C#N)cnc(Nc4cccc(Br)c4)c3c2)CC1`, the values for the Activity in assay [1] and in [3] were 100% and 87%, respectively. Further, the inhibition entry in assay [2] was “Active”. In assay [4], the IC50 (as a rule, the concentration needed to halve the response being measured) is 1.3 µM.

Consider `CN(C)CCCC(=O)Nc1ccc2c(C#N)cnc(Nc3cccc(Br)c3)c2c1`, for which the Activity turned out to be 100% in [1] and 84% in assay [3].

`CN(C)C/C=C/C(=O)Nc1ccc2c(C#N)cnc(Nc3cccc(Br)c3)c2c1`: the figures for the Activity in assay [1] and in assay [3] were 81% and 73%, respectively. Besides, the concentration for 50% growth inhibition (GI50) (commonly the concentration that inhibits growth by half) in assay [5] was 18.2 µM; in the assay with NCI-H28, 24.8 µM; in assay [6], 17.4 µM; in assay [7], 16 µM; in [8], 10.1 µM; with NCI-H661 it was 14 µM. Moreover, the GI50 in the assay on SK-LU-1 is 16.6 µM; in [9], 13.2 µM; in assay [10] it was 10.6 µM; in assay [11], 16.6 µM; in the assay with Calu-6, 16.4 µM; with NCI-H358, 14.5 µM. The GI50 in the assay on DV-90 came to 18.4 µM; in assay [12] it was 18.6 µM; in the assay with NCI-H2228, 21.9 µM; in [13], 17.4 µM; in the assay with NCI-H1355, 22.9 µM; in assay [14] it was 19.1 µM. Also, the GI50 in assay [15] was determined as 33.9 µM; with NCI-H1792, 26.3 µM; in assay [16] it was 19.3 µM; in assay [17], 23.7 µM; with NCI-H522, 17.2 µM; with NCI-H1838, 18.2 µM. In addition, the concentration for 50% growth inhibition (GI50) in assay [18] turned out to be 15.3 µM; in the assay with NCI-H596, 19.5 µM; in assay [19], 24.8 µM; in the assay on NCI-H520, 16 µM; in assay [20] it was 19.7 µM. Inhibition in assay [4] was half-maximal at 0.15 µM (IC50).
